From ChEMBL document CHEMBL1143869, “Amide bond direction modulates G-quadruplex recognition and telomerase inhibition by 2,6 and 2,7 bis-substituted anthracenedione derivatives” (Bioorg Med Chem, 2008)

Tests used:
Homo sapiens [1] = species on record: Homo sapiens; assay: Binding affinity to human telomeric G-quadraflex assessed as thermal stability at 1 uM by FRET assay
How it was run: (§1)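 Human telomeric (GGGTTA)4 oligonucleotide labelled with fluorescein at the 5'-end and MethylRed quencher at the 3'-end, folded into an intramolecular G-quadruplex in 50 mM potassium phosphate buffer, pH 7.4. Fluorescence melting was run on a Roche Light Cycler (excitation 488 nm, emission 520 nm) without and with ligand. Stabilisation was taken as the increase in melting temperature.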

[2] = Inhibition of human telomerase in JR8 cells by TRAP assay; assay type: cell-based
How it was run: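 Modified TRAP assay. Telomerase source was supernatant of JR8 cell lysate (13000 rpm, 30 min, 4 °C). The 50 µl reaction held 50 µM dNTPs, 0.2 µg labelled TS, 0.1 µg ACX return primer, 500 ng protein extract, 2 U Taq and a TSNT internal control with NT primer, with or without drug at increasing concentrations. Telomerase was inactivated at 85 °C for 5 min. PCR ran 25 cycles (94/65/72 °C, 30 s each). Products were resolved on a 2% agarose gel and stained with ethidium bromide.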

Homo sapiens [3] = species on record: Homo sapiens; assay: Binding affinity to human telomeric G-quadraflex assessed as thermal stability at 10 uM by FRET assay; how it was run: as §1

Row | SMILES | ΔTm (Homo sapiens [1]) | EC50 [2] | ΔTm (Homo sapiens [3])
1 | NCCNC(=O)c1ccc2c(c1)C(=O)c1cc(C(=O)NCCN)ccc1C2=O | 3.3 °C | 14.5 µM | 12.9 °C
2 | NCCC(=O)Nc1ccc2c(c1)C(=O)c1cc(NC(=O)CCN)ccc1C2=O | 11.3 °C | 1.2 µM | 27.3 °C
3 | O=C(NCCN1CCCC1)c1ccc2c(c1)C(=O)c1ccc(C(=O)NCCN3CCCC3)cc1C2=O | 1.8 °C | 10.4 µM | 10.8 °C
4 | NCCNC(=O)c1ccc2c(c1)C(=O)c1ccc(C(=O)NCCN)cc1C2=O | 2 °C | 5.2 µM | 10 °C
5 | O=C(CCN1CCCC1)Nc1ccc2c(c1)C(=O)c1ccc(NC(=O)CCN3CCCC3)cc1C2=O | 5.9 °C | 2.5 µM | 19.2 °C
6 | NCCC(=O)Nc1ccc2c(c1)C(=O)c1ccc(NC(=O)CCN)cc1C2=O | 9.1 °C | 1.2 µM | 18.1 °C
